Experimental data reported in PMC4091826 (Molecular Biology of the Cell, 2014).
Values belong to the molecule of their own block, whether it stands above or below them. No end group written: not given here.

Legend:
human mtHsp70 [1] = assay: Stimulation of ATPase activity by P5 peptide, human mtHsp70; assay type: biochemical; settings: 250-fold molar excess of P5; Figure 1D
In short: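 Human mtHsp70[ATP] complexes were formed by incubating 100 μg protein with 50 μM ATP and 25 μCi [γ-32P]ATP on ice for 3 min in buffer A (25 mM HEPES-KOH pH 7.5, 100 mM KCl, 10 mM Mg(OAc)2). Complexes were isolated by Sephadex G50 (1 μM protein) and snap-frozen. Single-turnover hydrolysis was run at 25°C in buffer A, either alone (basal) or with P5 peptide.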

human mtHsp70 [2] = settings: versus wild type; ref Goswami et al., 2010; cited from earlier work
human mtHsp70 [3] = settings: ref Goswami et al., 2010; cited from earlier work
human mtHsp70 [4] = assay: Single-turnover basal ATPase assay, human mtHsp70; assay type: biochemical; settings: 25°C, buffer A, versus wild type, Figure 1C
In short: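 Purified protein (100 μg) was loaded on ice for 3 min with 50 μM ATP and 25 μCi [γ-32P]ATP in buffer A (25 mM HEPES-KOH pH 7.5, 100 mM KCl, 10 mM Mg(OAc)2). Complexes were isolated immediately on Sephadex G50 and frozen in liquid nitrogen; they contained 1 μM protein. Hydrolysis was then run at 25°C in buffer alone, without stimulators.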

[5] = biological target: T1, Ssc1 (yeast mtHsp70), wild type, hexahistidine-tagged, purified (S. cerevisiae, UniProt P0CS90 24-654); assay: fluorescence polarisation
[6] = biological target: T2, Ssc1 E467A, hexahistidine-tagged, purified (S. cerevisiae, UniProt P0CS90 24-654, E467A); assay: fluorescence polarisation
[7] = biological target: human mtHsp70, wild type, hexahistidine-tagged, purified (human, UniProt P38646 47-679); assay: fluorescence polarisation
Chain of human mtHsp70, wild type, hexahistidine-tagged, purified (P38646 47-679): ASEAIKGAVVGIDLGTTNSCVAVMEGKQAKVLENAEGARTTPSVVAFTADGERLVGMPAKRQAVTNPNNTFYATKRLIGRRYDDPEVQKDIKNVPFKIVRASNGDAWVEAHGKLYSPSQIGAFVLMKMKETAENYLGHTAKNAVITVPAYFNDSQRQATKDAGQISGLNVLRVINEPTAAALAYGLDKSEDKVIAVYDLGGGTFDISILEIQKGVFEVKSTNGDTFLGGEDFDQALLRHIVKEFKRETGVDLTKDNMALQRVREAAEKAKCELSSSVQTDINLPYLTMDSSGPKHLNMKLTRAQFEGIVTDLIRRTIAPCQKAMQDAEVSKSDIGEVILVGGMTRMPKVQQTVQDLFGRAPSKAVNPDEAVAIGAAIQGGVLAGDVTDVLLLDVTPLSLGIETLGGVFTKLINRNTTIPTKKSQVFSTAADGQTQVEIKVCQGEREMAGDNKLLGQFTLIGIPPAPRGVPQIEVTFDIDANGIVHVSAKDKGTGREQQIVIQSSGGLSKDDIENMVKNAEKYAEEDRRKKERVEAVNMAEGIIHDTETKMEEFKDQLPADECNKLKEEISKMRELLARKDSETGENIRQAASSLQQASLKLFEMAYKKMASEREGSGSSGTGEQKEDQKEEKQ

[8] = biological target: T1, Ssc1 (yeast mtHsp70), wild type, …; assay: fluorescence polarisation; remark: listed apart in the source
[9] = biological target: T2, Ssc1 E467A, hexahistidine-tagged, …; assay: fluorescence polarisation; remark: listed apart in the source
[10] = biological target: T1, Ssc1 (yeast mtHsp70), wild type, …; assay: fluorescence polarisation; remark: listed apart in the source
Target sequence in this assay (P0CS90 24-654): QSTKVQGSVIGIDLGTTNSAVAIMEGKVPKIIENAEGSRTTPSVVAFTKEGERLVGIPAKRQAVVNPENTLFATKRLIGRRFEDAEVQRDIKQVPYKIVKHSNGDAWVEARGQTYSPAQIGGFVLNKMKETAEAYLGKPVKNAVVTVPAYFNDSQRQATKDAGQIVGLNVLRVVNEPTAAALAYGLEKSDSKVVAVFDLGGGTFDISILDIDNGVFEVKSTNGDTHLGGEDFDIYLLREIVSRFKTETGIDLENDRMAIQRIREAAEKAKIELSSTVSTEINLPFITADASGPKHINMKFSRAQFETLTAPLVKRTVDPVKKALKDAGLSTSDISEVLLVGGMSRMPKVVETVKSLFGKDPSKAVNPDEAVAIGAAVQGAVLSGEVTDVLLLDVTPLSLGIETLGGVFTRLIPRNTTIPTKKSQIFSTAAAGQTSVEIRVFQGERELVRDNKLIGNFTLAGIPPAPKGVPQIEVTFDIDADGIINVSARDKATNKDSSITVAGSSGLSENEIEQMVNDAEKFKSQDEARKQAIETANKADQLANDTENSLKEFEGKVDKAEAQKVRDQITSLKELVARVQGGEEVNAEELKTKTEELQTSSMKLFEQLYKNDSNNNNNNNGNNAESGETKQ

[11] = biological target: T2, Ssc1 E467A, hexahistidine-tagged, …; assay: fluorescence polarisation; remark: listed apart in the source
Ssc1 D411R, purified = Ssc1 D411R, purified (S. cerevisiae, UniProt P0CS90 24-654, D411R); assay: fluorescence polarisation
[12] = biological target: Ssc1 E467A-D411R, purified (S. cerevisiae, UniProt P0CS90 24-654, D411R | E467A); assay: fluorescence polarisation
[13] = tested on: fluorescein-labeled P5 peptide (F-P5); assay: Fluorescence anisotropy equilibrium binding of F-P5 peptide to Ssc1 proteins; settings: F-P5, versus wild type
Ssc1 [14] = assay: Single-turnover basal ATPase assay, Ssc1; assay type: biochemical, S. cerevisiae; settings: 25°C, buffer A, versus wild type
Ssc1 [15] = assay: ATP-induced substrate release by fluorescence anisotropy, Ssc1; assay type: biochemical, S. cerevisiae; settings: 2.5 mM ATP, 5 μM Ssc1[F-P5], anisotropy decrease up to 5 min
yeast cells = assay: Growth phenotype; assay type: cell-based, S. cerevisiae; settings: minimal medium or 5-FOA medium, serial dilutions
Ssc1 [16] = assay: Limited proteolytic cleavage by trypsin; assay type: biochemical, S. cerevisiae; settings: 1:100 (wt/wt) trypsin, 25°C, SDS-PAGE
Tim44 = assay: Coimmunoprecipitation of Ssc1 with Tim44; assay type: binding, S. cerevisiae; settings: mitochondrial lysates, anti-Ssc1, presence or absence of 1 mM ATP; Figure 6A
Hsp60 = Hsp60 precursor accumulation assay; assay type: cell-based, S. cerevisiae; settings: shift to 37°C for 2 h, immunoblot; Figure 6B
In short: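 Yeast strains were grown in YPD at 28°C to early log phase, then shifted to 37°C for 2 h. Cells equivalent to 2 OD A600 were taken before and after the shift and lysed in 0.1 N NaOH. Whole-cell extracts were run on SDS–PAGE and immunoblotted for Hsp60 to detect its precursor (p) and mature (m) forms.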

Cytb2(47)-DHFR = assay: In vitro import kinetics of Cytb2; assay type: biochemical, S. cerevisiae; settings: isolated mitochondria, 37°C preincubation; Figure 6, C and D
In short: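 Saturating purified precursor plus 8 mM each ATP and NADH added. Time points stopped with valinomycin, then proteinase K (quenched with PMSF). Anti-DHFR immunoblot; intermediate form plotted over time, maximum wild-type import set as 100%.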

mitochondrial mass = assay: Mitochondrial mass estimation by 10-N-nonyl acridine orange flow cytometry; assay type: cell-based, S. cerevisiae; settings: in comparison to wild type; Figure 6E
In short: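 Per strain, cells equal to 0.2 OD at A600 were stained with 10-N-nonyl acridine orange, a cardiolipin-binding dye, and analysed by flow cytometry to estimate total mitochondrial mass.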

Molecule: mtHsp70G489E
- stimulation of ATPase activity by P5 substrate peptide, in words (human mtHsp70 [1]): marked decrease in stimulation of ATPase activity by P5 substrate peptide
- elevated basal rate of ATP hydrolysis (human mtHsp70 [2]): fivefold elevated
- loss in stimulation of ATPase activity by peptide substrates (human mtHsp70 [3]): 70%

Molecule: mtHsp70Q488A
- fold enhancement in basal ATPase activity (human mtHsp70 [4]): 2.75 fold
- stimulation of ATPase activity by P5 substrate peptide, in words (human mtHsp70 [1]): marked decrease in stimulation of ATPase activity by P5 substrate peptide

Second part, led by results:

- kon [5]: 14000 M⁻¹ s⁻¹
- kon [6]: 3400 M⁻¹ s⁻¹
- binding result [7]: binds
- koff [8]: 0.0023 ± 3.47e-05 s⁻¹
- koff [9]: 0.0039 ± 0.000131 s⁻¹
- Kd [10]: 200 ± 37 nM
- Kd [11]: 1750 ± 269 nM
- binding result (Ssc1 D411R, purified): binds
- binding result [12]: binds
B1: fluorescein-labeled P5 peptide (peptide)
peptide: CALLLSAPRR
modifications: also: fluorescein label, position not given here

- fold reduced affinity for the substrate vs wild type [13]: ~8.6 fold
B2: E467A (protein)
chain: QSTKVQGSVIGIDLGTTNSAVAIMEGKVPKIIENAEGSRTTPSVVAFTKEGERLVGIPAKRQAVVNPENTLFATKRLIGRRFEDAEVQRDIKQVPYKIVKHSNGDAWVEARGQTYSPAQIGGFVLNKMKETAEAYLGKPVKNAVVTVPAYFNDSQRQATKDAGQIVGLNVLRVVNEPTAAALAYGLEKSDSKVVAVFDLGGGTFDISILDIDNGVFEVKSTNGDTHLGGEDFDIYLLREIVSRFKTETGIDLENDRMAIQRIREAAEKAKIELSSTVSTEINLPFITADASGPKHINMKFSRAQFETLTAPLVKRTVDPVKKALKDAGLSTSDISEVLLVGGMSRMPKVVETVKSLFGKDPSKAVNPDEAVAIGAAVQGAVLSGEVTDVLLLDVTPLSLGIETLGGVFTRLIPRNTTIPTKKSQIFSTAAAGQTSVEIRVFQGARELVRDNKLIGNFTLAGIPPAPKGVPQIEVTFDIDADGIINVSARDKATNKDSSITVAGSSGLSENEIEQMVNDAEKFKSQDEARKQAIETANKADQLANDTENSLKEFEGKVDKAEAQKVRDQITSLKELVARVQGGEEVNAEELKTKTEELQTSSMKLFEQLYKNDSNNNNNNNGNNAESGETKQ
- fold increase in basal ATPase activity (Ssc1 [14]): 4.85 fold
- substrate (peptide) release upon ATP addition (Ssc1 [15]): ~38%
- growth phenotype, in words (yeast cells): viable at 30 °C but displayed temperature sensitivity at 34 and 37 °C
- trypsin cleavage pattern, in words (Ssc1 [16]): the 30-kDa bands were very unstable and rapidly degraded further into smaller-sized fragments
- interaction with Tim44, in words (Tim44): interacted negligibly with Tim44 even in the absence of ATP
- Hsp60 precursor accumulation, in words (Hsp60): significant levels of Hsp60 precursor form as compared with wild type
- rate of precursor translocation into mitochondria, in words (Cytb2(47)-DHFR): impairment in translocation rate
- reduction in mitochondrial mass (mitochondrial mass): 30%
